Assay outcomes (PubChem BioAssay)
C2C12 statin – protects C2C12 myotubes from simvastatin toxicity; ATP luminescence, 48 h; scaled: DMSO 0, geranylgeraniol control 100; rescue of ATP level, % at 7.49 µM; 330,000 tested, 0.78% active;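 active = mean ATP rescue above about 67%, or every replicate alone reaching that limit, limit read from the data, passing the limit was not always enough; inconclusive = no clear call, values can overlap the other calls; inactive = mean under the limit and some replicate under it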;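 note: myotubes were challenged with 10 µM simvastatin during compound exposure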
Cneo AK release – Cryptococcus neoformans lysis via adenylate kinase release; lysis activity, % at 15 µM; AID 651654; C. neoformans lysis, adenylate kinase release luminescence, 4 h; normalised: neutral wells 0, clomiphene wells 100; 360,000 tested, 0.2% active;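 active = mean lysis activity across replicates of at least 80%, whatever share of replicates individually reach that level; inactive = mean lysis activity below 80%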
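Material – log-phase Cryptococcus neoformans yeast cells · Input – 5 × 10^6 yeast cells/mL · Medium – fresh YPD growth medium · Doses – single compound concentration per well · Timing – static 4 h at 37 °C with compound, 1 h detection · Detection – adenylate kinase release luminescence · Read-out – signal increase indicating cell lysis · Control set – Clomiphene as positive lysis control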
DENV2 CPE rescue – DENV2-induced cell death inhibition | CPE inhibition, % at 9.99 µM | DENV2-infected cells, cytopathic effect rescue, plate reader | AID 651640 | 350,000 tested, 1.7% active; in the data active = CPE inhibition above about 20%, passing the limit was not always enough; inconclusive = no clear call, values can overlap the other calls; tested in BHK-21 cells
F508del corr – CFTR F508del correction in bronchial cells; AID 720511; 350,000 tested, 0.36% active; CFBE cells, YFP halide quenching; stimulated with forskolin plus potentiator P3; % fluorescence drop versus neutral controls; activity (quench increase), % at 7.58 µM;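 active = mean added fluorescence quench of at least 8% versus neutral control, with both replicates also reaching 8%; inconclusive = only one of the mean or replicate conditions met; inactive = mean below 8% and not both replicates reaching 8%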;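 note: cells transiently co-express mutant CFTR-F508del with the halide-sensitive YFP; corrector assay measuring rescue of mutant channel to the surface after 24 h compound exposure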
ERp5 inh – ERp5 (human) disulfide isomerase inhibition; Q15084; ERp5 insulin aggregation, absorbance 650 nm, 90 min; inhibition, % at 9.99 µM; 350,000 tested, 0.05% active;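 active = mean replicate inhibition above about 25%, with every replicate also reaching it, limit read from the data, passing the limit was not always enough; inconclusive = only one of those two criteria met; inactive = neither criterion met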
Target sequence (Q15084 whole entry, looked up): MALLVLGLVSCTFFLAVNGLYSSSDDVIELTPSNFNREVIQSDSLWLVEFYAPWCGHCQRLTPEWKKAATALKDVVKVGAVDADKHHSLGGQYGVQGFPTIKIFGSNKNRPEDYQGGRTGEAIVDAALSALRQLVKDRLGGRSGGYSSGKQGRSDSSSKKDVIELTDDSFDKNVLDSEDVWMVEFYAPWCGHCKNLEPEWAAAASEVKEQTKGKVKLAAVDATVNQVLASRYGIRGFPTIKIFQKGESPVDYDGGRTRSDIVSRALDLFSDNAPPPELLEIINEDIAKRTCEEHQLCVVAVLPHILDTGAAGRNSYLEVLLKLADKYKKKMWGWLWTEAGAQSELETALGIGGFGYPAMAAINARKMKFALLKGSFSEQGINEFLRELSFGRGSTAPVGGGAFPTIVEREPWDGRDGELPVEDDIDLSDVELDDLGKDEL
PDI turbidity – blocks human protein disulfide isomerase activity; AID 588391; inhibition, % at 10 µM; 350,000 tested, 0.052% active; PDI insulin aggregation turbidity, A650, 90 min; P07237;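 active = mean inhibition across replicates of 30% or more, whatever share of single replicates reach that level; inconclusive = mean inhibition below 30% while every single replicate reaches 30%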
A number is an active result; - = inactive; ? = inconclusive; . = no result shown; ! = not confirmed by another sample. In the library only some 2.3% were active in any assay of this set; here they are far more common.

SMILES | C2C12 statin | Cneo AK release | DENV2 CPE rescue | F508del corr | ERp5 inh | PDI turbidity
COc1ccc(O)c(/C=N/NC(=O)c2ccc(N3CCCC3=O)cc2)c1 | ? | - | - | 8.0 | - | -
OC1CCCCC1 | - | - | 67.4 | - | - | .
C[C@@H]1CN([C@@H](C)CO)C(=O)Cc2cc(NC(=O)Cc3cn(C)c4ccccc34)ccc2O[C@@H]1CN(C)Cc1ccc(Cl)c(Cl)c1 | - | - | - | - | - | .
COc1ccc(C(C(=O)NC2CCCC2)N2CCc3ccccc32)cc1 (stereo not drawn) | - | - | 57.0 | - | ? | -
COc1ccc(Br)cc1CN1CCCC(C(=O)N2CCCCC2)C1 (stereo not drawn) | . | . | . | . | . | -
Cc1noc(C)c1NC(=O)N(C)C[C@@H]1Oc2ccc(NC(=O)Cc3ccccc3)cc2CC(=O)N([C@H](C)CO)C[C@H]1C | - | - | - | - | - | .
O=C1CN(Cc2ccccc2)C[C@H]2[C@@H](c3ccc(Br)cc3)[C@@H](CO)N12 | . | . | - | - | - | .
CC(C)N(C[C@H]1N[C@H](CO)[C@@H]1c1ccc(C2=CCCCC2)cc1)C(=O)CN(C)C | . | . | - | - | - | .
O=C(C1CCC1)N1C[C@H]2[C@@H](c3ccccc31)[C@@H](CO)N2C(=O)c1ccccc1 | - | - | - | - | - | .
CN(C1=NC(=O)C(CC(=O)Nc2ccc(Br)cc2)S1)c1ccc(O)cc1 (stereo not drawn) | - | - | . | . | . | 61
CC1(C)Cc2c(cnn2-c2ccc(F)cc2)C(NC(=O)c2ccc(=O)oc2)C1 (stereo not drawn) | - | - | 70 | - | - | -
C[C@H]1CN([C@@H](C)CO)C(=O)c2cccc(NC(=O)Nc3ccccc3)c2O[C@@H]1CN(C)Cc1ccc(Cl)c(Cl)c1 | - | - | - | - | - | .
Cn1c(CSc2ncn[nH]2)nc2ccccc21 | 98 | - | . | . | . | -
CCNC(=O)C[C@H]1CC[C@H](NC(=O)NC2CCCCC2)[C@H](CO)O1 | - | - | - | - | - | .
COc1cccc(NC(=O)N(C)C[C@H]2Oc3ncc(C#Cc4ccc(F)cc4)cc3C(=O)N([C@@H](C)CO)C[C@@H]2C)c1 | ? | - | - | - | - | .
COc1ccc(S(=O)(=O)Nc2ccc3c(c2)CC(=O)N([C@H](C)CO)C[C@H](C)[C@@H](CN(C)Cc2ccc(Cl)c(Cl)c2)O3)cc1 | 200.7 | - | - | - | - | .
COc1cc(C(=O)N(CCc2ccccc2)C2=CC3CCC(C2)N3C)cc(OC)c1OC (stereo not drawn) | 91.2 | - | . | . | . | -
C[C@@H]1CN([C@H](C)CO)C(=O)Cc2cc(NS(=O)(=O)c3ccc(F)cc3)ccc2O[C@@H]1CN(C)S(=O)(=O)c1cn(C)cn1 | - | - | - | - | 27 | .
C/C(CC1CC(COCC(C)C)OC1=O)=N\NC(N)=S (stereo not drawn) | . | . | 91 | - | - | -
Cc1cc(NC(=O)c2ccc([N+](=O)[O-])cc2)n(CCC#N)n1 | - | - | 43 | - | - | -
C[C@@H]1CCCCO[C@H](CN(C)C(=O)NC2CCCCC2)[C@@H](C)CN([C@@H](C)CO)C(=O)c2cc(NC(=O)NC3CCCCC3)ccc2O1 | . | - | 47 | - | - | .
C[C@H](CO)N1C[C@H](C)[C@@H](CN(C)Cc2ccc(C(F)(F)F)cc2)Oc2ccc(NS(=O)(=O)c3ccc(F)cc3)cc2C1=O | - | - | - | - | - | .
O=[N+]([O-])c1cccc(COc2ccccc2CN2CCCC2)c1 | - | - | 58 | - | - | -
Cc1nc(C)c(-c2csc(NCc3ccco3)n2)s1 | - | - | - | - | - | -
O=C(c1ccc(Cl)cc1)N1CCc2c([nH]c3ccccc23)C1C(F)(F)F (stereo not drawn) | . | - | 26 | - | . | -
SMILES | C2C12 statin | Cneo AK release | DENV2 CPE rescue | F508del corr | ERp5 inh | PDI turbidity
Cc1ccccc1S(=O)(=O)N1CC[C@@H]2[C@H]1c1cc(Br)ccc1N(C)[C@H]2CO | - | - | 66.3 | - | . | .
Cc1ccc(S(=O)(=O)Nc2ccc3c(c2)CC(=O)N([C@H](C)CO)C[C@@H](C)[C@@H](CN(C)C(=O)Nc2ccc(F)cc2)O3)cc1 | - | - | 25 | - | - | .
C[C@@H]1CCCCO[C@H](CN(C)CC2CCCCC2)[C@H](C)CN([C@H](C)CO)C(=O)c2cc(NC(=O)Nc3ccc4c(c3)OCO4)ccc2O1 | - | - | - | - | - | .
C[C@H](CO)N1C[C@H](C)[C@@H](CN(C)C(=O)Nc2ccccc2)Oc2ccc(NC(=O)Cc3ccccc3)cc2CC1=O | - | - | - | - | - | .
CO[C@@H]1CN(C)C(=O)c2cc(NS(=O)(=O)c3cn(C)cn3)ccc2OC[C@@H](C)N(C)C[C@@H]1C | - | - | . | - | . | .
O=C(Nc1cccc(Cl)c1N1CCOCC1)c1ccc([N+](=O)[O-])o1 | 97 | - | - | - | - | -
CCC(c1nc2ccccc2c(=O)n1CCN1CCOCC1)N1C(=O)c2ccccc2C1=O (stereo not drawn) | 141 | - | . | . | . | -
CC(C)NC(=O)Nc1ccc2c(c1)CC(=O)N([C@H](C)CO)C[C@H](C)[C@H](CN(C)Cc1ccc(-c3ccccc3)cc1)O2 | - | - | 28 | - | - | .
O=C(Nc1ccc2c(c1)CCC2)c1ccccc1 | - | - | 45 | - | - | -
C[C@@H]1CN([C@@H](C)CO)C(=O)c2cccc(NC(=O)CCCCCC(=O)Nc3ccccc3N)c2O[C@@H]1CN(C)Cc1ccc(Oc2ccccc2)cc1 | . | . | - | - | - | .
CN(C)CC(=O)N1[C@@H]2Cn3c(ccc(-c4cccnc4)c3=O)[C@H]1[C@@H](C(=O)NC1CCCC1)[C@@H]2CO | . | . | - | - | - | .
O=C(N[C@H]1CC[C@@H](CCNS(=O)(=O)c2ccc(F)cc2)O[C@H]1CO)C1CCCC1 | - | - | 21.4 | - | - | .
Cc1ccc(-c2oc3ccccc3c(=O)c2OCC(=O)O)cc1 | - | - | - | - | - | -
Cc1noc(C)c1NC(=O)N(C)C[C@H]1Oc2c(NC(=O)Nc3ccc(C(F)(F)F)cc3)cccc2C(=O)N([C@@H](C)CO)C[C@@H]1C | - | - | 27 | - | - | .
N#Cc1cc(Br)ccc1N=C1CCCN1c1ccccc1 | . | - | 24 | - | - | -
CCCc1cn([C@H]2C[C@@H]3O[C@H](CO)CC[C@@H]3O[C@@H]2CCc2ccc(-c3ccc(OC)cc3)cc2)nn1 | . | . | - | - | - | .
CCOC(=O)N(C)C[C@H]1OCc2ccccc2-c2ccccc2C(=O)N([C@H](C)CO)C[C@@H]1C | - | - | - | - | - | .
C=CCCC(=O)Nc1nc(C)c(-c2csc(Nc3cc(OC)ccc3OC)n2)s1 | - | - | - | 8.8 | - | -
Cc1ccc(S(=O)(=O)Nc2ccc3c(c2)C(=O)N([C@H](C)CO)C[C@H](C)[C@H](CN(C)S(=O)(=O)c2ccc(Cl)cc2)O3)cc1 | . | . | - | - | - | .
COc1ccc(C[C@@H]2CN3C(=NC[C@@H]3C)N2C[C@H](C)NC(=O)CCC2CCCCC2)cc1 | - | - | - | - | - | -
Cc1noc(C)c1NC(=O)N(C)C[C@@H]1Oc2c(NC(=O)Nc3ccc4c(c3)OCO4)cccc2C(=O)N([C@@H](C)CO)C[C@@H]1C | - | - | - | - | - | .
Cc1cccc(N2CCN(S(=O)(=O)c3cc(-c4cc(C)no4)ccc3C)CC2C)c1 (stereo not drawn) | - | - | - | 11 | - | -
Cc1ccc(C2(C)NC(=O)N(CC(=O)Nc3ccccc3C(=O)NC3CCCC3)C2=O)cc1 (stereo not drawn) | - | - | 62 | - | - | -
